Only some compounds are listed: those with a hit (about 3.8% of all), similar ones and a draw of the others.
ANO1 activ = TMEM16A chloride channel activators or potentiators, primary screen, cell-based, HTS; Anoctamin-1 (Mus musculus), Q8BHY3; 340,000 compounds, 0.3% hits; B-score at 10 µM; HEK293 TMEM16A/YFP-H148Q/I152L, iodide quench fluorescence; active compounds read low;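 active = fluorescence-ratio B-score plate-corrected deviation score at least 3 library SD below zero, with starting fluorescence score within 5 deviations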;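 also: channel opened by trigger with iodide after compound preincubation; score built on the fluorescence ratio of max minus min over baseline; more negative score means more quench and so TMEM16A activation or potentiation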
CSC inhib = cancer stem cell viability inhibitors, primary screen, luminescence. inhibition, % at 7.5 µM. AID 2717, 2010. cancer stem cell-like cells viability. 300,000 compounds, 1.1% hits; in the data active = inhibition above about 75%; inconclusive = no clear call, values can overlap the other calls; tested in HMLE shEcad cells
ANO1 block = TMEM16A chloride channel inhibitors, primary screen, cell-based, HTS; HEK293 TMEM16A/YFP iodide influx fluorescence, ionomycin; normalized B-score (activity score, 25-100; higher = stronger inhibition) at 10 µM; 310,000 compounds, 1.2% hits;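 active = ratio plate-corrected score three or more library SD toward inhibition, starting fluorescence score within five deviations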;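 also: score derived from kinetic fluorescence span divided by baseline fluorescence per well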
MC4R barr agon = MC4R agonists recruiting beta-arrestin, primary screen, cell-based, luminescence, agonist arm of biased-ligand search; U2OS MC4R beta-arrestin complementation; percent of melanotan II response, DMSO zero; activation, % at 8.9 µM; 360,000 compounds, 0.98% hits; AID 540308, 2011;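 active = activation above a per-plate cutoff, the mean activation of sample wells on that plate plus 3 SD, cut at about 8% in these data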
MC4R antag cAMP = MC4R antagonists of cAMP signaling, primary screen, cell-based, TR-FRET, antagonist arm of biased-ligand search. Melanocortin receptor 4 (Homo sapiens), P32245. MC4R-expressing cells, MTII-stimulated cAMP, LANCE TR-FRET. inhibition, % at 6.5 µM. 360,000 compounds, 0.48% hits. AID 540295, 2011;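 active = inhibition above its plate's cutoff, the mean of tested wells on that plate plus 3 SD, cut at about 29% in these data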;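 also: 0% = Melanotan II alone and 100% = Melanotan II plus saturating MCL0020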
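Test system: U2OS cells stably expressing human melanocortin 4 receptor (MC4R); also added: Melanotan II challenge; compound: 6.5 µM single dose; timing: 30-min compound preincubation, 1-h Melanotan II challenge, 1-h detection, room temperature; signal: Eu-cAMP/anti-cAMP TR-FRET, emission 671 nm; repeats: one well per compound, no replicates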
Beta cell apopt = inhibitors of cytokine-induced beta cell apoptosis, primary screen, luminescence; INS-1E cytokine-induced death, ATP luminescence, 48 h; percent of positive-control rescue, neutral wells zero; protection from apoptosis, % (concentration not given with the values); 300,000 compounds, 0.8% hits;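 active = Every replicate reaches about 75%, or at least half do and their mean reaches it too, limit read from the data; inconclusive = At least half of replicates reach the limit but their mean does not; inactive = Under half of replicates reach the limit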;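 also: 0% = cytokine-treated negative control wells and 100% = positive control rescue; higher means more ATP so stronger rescue from cytokine killing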
MC4R barr conf = MC4R beta-arrestin agonists, retest, confirmation, cell-based, luminescence, U2OS | shares compounds with MC4R barr agon | U2OS MC4R beta-arrestin recruitment; scaled DMSO 0%, Melanotan II 100% | activation, % at 8.9 µM | 2,400 compounds, 31% hits;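 active = mean activation across replicates above the hit cutoff set in the earlier primary screen, cut at about 8% in these data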
MOR-DOR barr ag = agonists of MOR-DOR heterodimerization, counter-screen for MC4R biased agonist project, cell-based, luminescence; shares compounds with MC4R barr agon; U2OS PathHunter beta-arrestin, beta-gal luminescence; percent of deltorphin B response, DMSO zero; activation, % at 9.2 µM; 2,400 compounds, 5.8% hits; AID 602194, 2012;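 active = mean activation across replicates exceeds the hit threshold derived in the earlier primary screen, cut at about 18% in these data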;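 also: 100% = deltorphin B at 0.9 µM final and 0% = DMSO alone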
Target sequence (P35372 whole entry, looked up): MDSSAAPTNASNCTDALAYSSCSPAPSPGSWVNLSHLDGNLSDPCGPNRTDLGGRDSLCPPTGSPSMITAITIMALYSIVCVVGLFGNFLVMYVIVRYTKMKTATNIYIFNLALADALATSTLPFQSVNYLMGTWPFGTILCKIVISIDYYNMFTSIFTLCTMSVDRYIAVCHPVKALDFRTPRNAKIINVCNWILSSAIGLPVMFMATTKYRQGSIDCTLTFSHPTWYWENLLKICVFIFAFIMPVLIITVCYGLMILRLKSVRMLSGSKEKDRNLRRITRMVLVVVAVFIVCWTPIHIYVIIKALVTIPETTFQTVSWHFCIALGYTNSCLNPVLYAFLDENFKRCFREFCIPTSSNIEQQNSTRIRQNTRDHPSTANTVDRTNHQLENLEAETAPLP
Target sequence (P41143 whole entry, looked up): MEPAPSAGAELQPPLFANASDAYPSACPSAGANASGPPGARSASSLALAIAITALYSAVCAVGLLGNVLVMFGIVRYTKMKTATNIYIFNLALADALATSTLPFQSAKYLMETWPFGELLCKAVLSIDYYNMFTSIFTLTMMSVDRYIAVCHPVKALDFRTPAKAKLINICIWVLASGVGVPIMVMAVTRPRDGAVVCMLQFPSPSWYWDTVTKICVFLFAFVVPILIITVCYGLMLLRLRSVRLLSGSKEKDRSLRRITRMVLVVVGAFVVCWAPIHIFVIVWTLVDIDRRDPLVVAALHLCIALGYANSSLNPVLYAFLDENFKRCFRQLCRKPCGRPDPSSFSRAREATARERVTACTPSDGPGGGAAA
Active calls of the source: *; i = inactive; ? = inconclusive; / = not tested or not shown.

SMILES | ANO1 activ | CSC inhib | ANO1 block | MC4R barr agon | MC4R antag cAMP | Beta cell apopt | MC4R barr conf | MOR-DOR barr ag
O=C(Cc1ccc(Br)cc1)Nc1ncc([N+](=O)[O-])s1 | i | 8 | i | -1 | 4 | 28 | / | /
COc1ccc(CCNC(=O)/C(C#N)=C2\N=C(NC(=O)c3ccco3)c3ccccc32)cc1 | i | 8 | i | 14* | 4 | -6 | -1 | 2
COCCn1c(C)cc(C(=O)COC(=O)/C=C/c2ccc(OC)cc2OC)c1C | i | 6 | / | 0 | 13 | -11 | / | /
OC1(c2cccc(C(F)(F)F)c2)CCN(c2ncnc3c2[nH]c2ccccc23)CC1 | i | 28 | 100* | 11* | 6 | 31 | 2 | 5
O=C(CSc1nnnn1-c1ccc(F)cc1)Nc1nc2ccccc2s1 | i | 3 | i | 31* | 5 | -8 | 0 | 8
CCOc1ccc(-c2cc(NC(=O)c3c(F)cccc3F)c(C(=O)O)s2)cc1 | / | 9 | i | -2 | 4 | -8 | / | /
Cc1cc(C)c2nc(SC3CCOC3=O)cc(C)c2c1 (centres undefined) | i | 1 | i | -2 | 5 | -5 | / | /
COc1ccc(N2C(=S)N=C(Nc3cccc(C)c3)C23CCCCC3)cc1 | i | -8 | i | 24* | 5 | 3 | 9.6* | 8
CC(C)c1nnc(NC(=O)CCC2CCCCC2)s1 | i | 4 | i | 0 | -2 | -4 | / | /
COc1ccc(Br)cc1[C@H]1[C@@H]2C=CCC[C@@]2(C)C(=O)N1Cc1ccccc1 | i | 39 | i | 0 | -5 | 5 | / | /
O=C(Oc1ccc(NC(=O)c2cc3c(cc2Br)OCO3)cc1)c1ccccc1 | i | 14 | i | 14* | 5 | 5 | 6 | 6
CCOc1ccc(CNC(=O)CCc2cn(Cc3ccccc3)c3ccccc23)cc1 | i | / | i | 13* | 4 | / | 10* | 7
O=C(CSc1nnc(-c2cccs2)o1)N1CCOCC1 | i | / | / | 18* | 3 | / | -1 | 1
C=C(C)COc1ccc(-c2n[nH]c(C)c2Oc2ccccc2OC)c(O)c1 | i | -7 | i | 12* | 5 | 7 | 5 | 8
COc1ccc(/C=C/C(=O)NCc2c(C)nn(C)c2C)cc1COc1ccc(Br)cc1 | i | / | i | 12* | -4 | -2 | 1 | 3
C=CCc1ccc(OCCOCCOc2cccc3cccnc23)c(OC)c1 | i | 3 | i | -1 | 2 | -2 | / | /
CCCCCCSc1ccc(-c2nc3ccc(C)cn3c2NCc2ccccc2)cc1OC | i | 69 | i | -2 | 2 | 40 | / | /
O=C(Nc1nccs1)c1ccc(COc2c(F)c(F)cc(F)c2F)cc1 | i | 40 | i | 11* | 15 | 0 | 6 | 5
COc1cc(NC(=O)c2ccc(Cl)cc2Cl)ccc1NC(=O)c1cccs1 | i | 4 | i | 21* | 23 | -2 | 1 | 6
CC(=O)Nc1cc(-c2cccc(C(=O)NCCN(C)C)c2)cn2c(-c3cccc(C(F)(F)F)c3)cnc12 | / | / | / | 42* | 0 | / | 23* | 8

Assay outcomes from PubChem BioAssay.
